Source: ChEMBL document CHEMBL4689842, “EUbOPEN Chemogenomics Library wave 1” (2021)

System: Fibroblast
Test: Multiplex assay against human fibroblast
Type: toxicity, cell-based
Procedure, shortened: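 Live cells carried four stains from seeding: Hoechst33342, BioTracker Green Microtubule Cytoskeleton Dye, MitoTracker Red and Annexin V Alexa Fluor 680. They were imaged on a CQ1 microscope at 37°C and 5% CO2 after compound addition. Using CellPathfinder machine-learning gating, cells were split into Hoechst high-intensity objects or normal cells, normal cells into healthy, pyknosed or fragmented nuclei, and pyknosed cells into mitotic or apoptotic; tubulin, mitochondrial-mass and membrane-permeability phenotypes are per cents of healthy-nucleus cells.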

[1] = 12 h, 1 µM, compound concentration 1 uM, replicate 1
[2] = 12 h, 1 µM, compound concentration 1 uM, replicate 2
[3] = 12 h, 10 µM, compound concentration 10 uM, replicate 1
[4] = 12 h, 10 µM, compound concentration 10 uM, replicate 2
[5] = 24 h, 1 µM, compound concentration 1 uM, replicate 1
[6] = 24 h, 1 µM, compound concentration 1 uM, replicate 2
[7] = 24 h, 10 µM, compound concentration 10 uM, replicate 1
[8] = 24 h, 10 µM, compound concentration 10 uM, replicate 2
[9] = 48 h, 1 µM, compound concentration 1 uM, replicate 1
[10] = 48 h, 1 µM, compound concentration 1 uM, replicate 2
[11] = 48 h, 10 µM, compound concentration 10 uM, replicate 1
[12] = 48 h, 10 µM, compound concentration 10 uM, replicate 2

In the case of `Cc1ccc(C)c(Oc2ccncc2C(=O)N2CCN(C3CC3)c3ccccc32)c1`, the “Population Apoptotic (%)” value [1] is reported as 75%, the “Population Fragmented Nuclei (%)” value [1] is reported as 20% and the “Population Healthy Nuclei (%)” value [1] is reported as 58%. The “Population Hoechst High Intensity Objects (%)” value [1] was 13%, the “Population Normal (%)” value [1] was 86% and the “Total Cell Count” value [1] was 90. The “Population Apoptotic (%)” value [2] was 66%, the “Population Healthy Nuclei (%)” value [2] was 75% and the “Population Hoechst High Intensity Objects (%)” value [2] was 10%. For the same molecule, the “Population Normal (%)” value [2] was 89%, the “Total Cell Count” value [2] was 73 and the “Population Apoptotic (%)” value [3] was 59%. The “Population Fragmented Nuclei (%)” value [3] was 27%, the “Population Healthy Nuclei (%)” value [3] was 43% and the “Population Hoechst High Intensity Objects (%)” value [3] was 10%. The “Population Normal (%)” value [3] was 89%, the “Total Cell Count” value [3] was 178 and the “Population Apoptotic (%)” value [4] was 33%. The “Population Fragmented Nuclei (%)” value [4] was 6%, the “Population Healthy Nuclei (%)” value [4] was 72% and the “Population Hoechst High Intensity Objects (%)” value [4] was 3%. For the same molecule, the “Population Normal (%)” value [4] was 96%, the “Total Cell Count” value [4] was 59 and the “Population Apoptotic (%)” value [5] was 52%. The “Population Fragmented Nuclei (%)” value [5] was 19%, the “Population Healthy Nuclei (%)” value [5] was 56% and the “Population Hoechst High Intensity Objects (%)” value [5] was 19%. For the same molecule, the “Population Normal (%)” value [5] was 80%, the “Total Cell Count” value [5] was 88 and the “Population Apoptotic (%)” value [6] was 42%. For the same molecule, the “Population Fragmented Nuclei (%)” value [6] was 27%, the “Population Healthy Nuclei (%)” value [6] was 60% and the “Population Hoechst High Intensity Objects (%)” value [6] was 6%. The “Population Normal (%)” value [6] was 93%, the “Total Cell Count” value [6] was 71 and the “Population Apoptotic (%)” value [7] was 55%. For the same molecule, the “Population Fragmented Nuclei (%)” value [7] was 26%, the “Population Healthy Nuclei (%)” value [7] was 51% and the “Population Hoechst High Intensity Objects (%)” value [7] was 6%. The “Population Normal (%)” value [7] was 93%, the “Total Cell Count” value [7] was 189 and the “Population Apoptotic (%)” value [8] was 53%. For the same molecule, the “Population Healthy Nuclei (%)” value [8] was 66%, the “Population Hoechst High Intensity Objects (%)” value [8] was 7% and the “Population Normal (%)” value [8] was 92%. The “Total Cell Count” value [8] was 65, the “Population Apoptotic (%)” value [9] was 80% and the “Population Fragmented Nuclei (%)” value [9] was 23%. The “Population Healthy Nuclei (%)” value [9] was 57%, the “Population Hoechst High Intensity Objects (%)” value [9] was 11% and the “Population Normal (%)” value [9] was 88%. The “Total Cell Count” value [9] was 87, the “Population Apoptotic (%)” value [10] was 50% and the “Population Fragmented Nuclei (%)” value [10] was 24%. For the same molecule, the “Population Healthy Nuclei (%)” value [10] was 72%, the “Population Normal (%)” value [10] was 84% and the “Total Cell Count” value [10] was 91. For the same molecule, the “Population Apoptotic (%)” value [11] was 66%, the “Population Fragmented Nuclei (%)” value [11] was 40% and the “Population Healthy Nuclei (%)” value [11] was 52%. For the same molecule, the “Population Hoechst High Intensity Objects (%)” value [11] was 9%, the “Population Normal (%)” value [11] was 91% and the “Total Cell Count” value [11] was 211. For the same molecule, the “Population Apoptotic (%)” value [12] was 25%, the “Population Fragmented Nuclei (%)” value [12] was 42% and the “Population Healthy Nuclei (%)” value [12] was 54%. For the same molecule, the “Population Hoechst High Intensity Objects (%)” value [12] was 7%, the “Population Normal (%)” value [12] was 92% and the “Total Cell Count” value [12] was 159.
In the case of `C=CC(=O)Nc1cccc(Oc2nc(Nc3ccc(N4CCN(C)CC4)cc3OC)ncc2Cl)c1`, the “Population Fragmented Nuclei (%)” value [1] is reported as 28%, the “Population Healthy Nuclei (%)” value [1] is reported as 65% and the “Population Hoechst High Intensity Objects (%)” value [1] is reported as 24%. The “Population Mitochondria Different-Phenotype (%)” value [1] was 14%, the “Population Normal (%)” value [1] was 75% and the “Population Pyknosed Nuclei (%)” value [1] was 6%. The “Population Tubulin-Different-Phenotype (%)” value [1] was 45%, the “Total Cell Count” value [1] was 324 and the “Population Apoptotic (%)” value [2] was 60%. For the same molecule, the “Population Fragmented Nuclei (%)” value [2] was 44%, the “Population Healthy Nuclei (%)” value [2] was 48% and the “Population Hoechst High Intensity Objects (%)” value [2] was 23%. For the same molecule, the “Population Membrane Permeable-Phenotype (%)” value [2] was 5%, the “Population Mitochondria Different-Phenotype (%)” value [2] was 26% and the “Population Mitotic Cells (%)” value [2] was 40%. The “Population Normal (%)” value [2] was 76%, the “Population Pyknosed Nuclei (%)” value [2] was 7% and the “Population Tubulin-Different-Phenotype (%)” value [2] was 64%. For the same molecule, the “Total Cell Count” value [2] was 92, the “Population Apoptotic (%)” value [3] was 62% and the “Population Fragmented Nuclei (%)” value [3] was 39%. The “Population Healthy Nuclei (%)” value [3] was 42%, the “Population Hoechst High Intensity Objects (%)” value [3] was 15% and the “Population Membrane Permeable-Phenotype (%)” value [3] was 7%. The “Population Mitochondria Different-Phenotype (%)” value [3] was 2%, the “Population Mitotic Cells (%)” value [3] was 37% and the “Population Normal (%)” value [3] was 84%. For the same molecule, the “Population Pyknosed Nuclei (%)” value [3] was 18%, the “Population Tubulin-Different-Phenotype (%)” value [3] was 10% and the “Total Cell Count” value [3] was 237. For the same molecule, the “Population Apoptotic (%)” value [4] was 20%, the “Population Fragmented Nuclei (%)” value [4] was 57% and the “Population Healthy Nuclei (%)” value [4] was 34%. The “Population Hoechst High Intensity Objects (%)” value [4] was 36%, the “Population Membrane Permeable-Phenotype (%)” value [4] was 18% and the “Population Mitochondria Different-Phenotype (%)” value [4] was 4%. The “Population Mitotic Cells (%)” value [4] was 80%, the “Population Normal (%)” value [4] was 64% and the “Population Pyknosed Nuclei (%)” value [4] was 7%. For the same molecule, the “Population Tubulin-Different-Phenotype (%)” value [4] was 18%, the “Total Cell Count” value [4] was 100 and the “Population Apoptotic (%)” value [5] was 61%. For the same molecule, the “Population Fragmented Nuclei (%)” value [5] was 29%, the “Population Healthy Nuclei (%)” value [5] was 60% and the “Population Hoechst High Intensity Objects (%)” value [5] was 47%. The “Population Membrane Permeable-Phenotype (%)” value [5] was 1%, the “Population Mitochondria Different-Phenotype (%)” value [5] was 26% and the “Population Mitotic Cells (%)” value [5] was 38%. The “Population Normal (%)” value [5] was 52%, the “Population Pyknosed Nuclei (%)” value [5] was 9% and the “Population Tubulin-Different-Phenotype (%)” value [5] was 38%. For the same molecule, the “Total Cell Count” value [5] was 265, the “Population Apoptotic (%)” value [6] was 66% and the “Population Fragmented Nuclei (%)” value [6] was 31%. The “Population Healthy Nuclei (%)” value [6] was 56%, the “Population Hoechst High Intensity Objects (%)” value [6] was 37% and the “Population Membrane Permeable-Phenotype (%)” value [6] was 7%. The “Population Mitochondria Different-Phenotype (%)” value [6] was 48%, the “Population Mitotic Cells (%)” value [6] was 33% and the “Population Normal (%)” value [6] was 62%. For the same molecule, the “Population Pyknosed Nuclei (%)” value [6] was 12%, the “Population Tubulin-Different-Phenotype (%)” value [6] was 70% and the “Total Cell Count” value [6] was 77. The “Population Apoptotic (%)” value [7] was 70%, the “Population Fragmented Nuclei (%)” value [7] was 33% and the “Population Healthy Nuclei (%)” value [7] was 50%. For the same molecule, the “Population Hoechst High Intensity Objects (%)” value [7] was 19%, the “Population Membrane Permeable-Phenotype (%)” value [7] was 3% and the “Population Mitochondria Different-Phenotype (%)” value [7] was 4%. For the same molecule, the “Population Mitotic Cells (%)” value [7] was 30%, the “Population Normal (%)” value [7] was 80% and the “Population Pyknosed Nuclei (%)” value [7] was 16%. For the same molecule, the “Population Tubulin-Different-Phenotype (%)” value [7] was 10%, the “Total Cell Count” value [7] was 231 and the “Population Apoptotic (%)” value [8] was 0%. For the same molecule, the “Population Fragmented Nuclei (%)” value [8] was 61%, the “Population Healthy Nuclei (%)” value [8] was 35% and the “Population Hoechst High Intensity Objects (%)” value [8] was 29%. For the same molecule, the “Population Membrane Permeable-Phenotype (%)” value [8] was 4%, the “Population Mitochondria Different-Phenotype (%)” value [8] was 9% and the “Population Mitotic Cells (%)” value [8] was 100%. For the same molecule, the “Population Normal (%)” value [8] was 70%, the “Population Pyknosed Nuclei (%)” value [8] was 3% and the “Population Tubulin-Different-Phenotype (%)” value [8] was 14%. For the same molecule, the “Total Cell Count” value [8] was 85.
